Laboratory results: ChEMBL document CHEMBL2331271, “Stereoselective synthesis of a new class of potent and selective inhibitors of human Δ8,7-sterol isomerase” (Bioorg Med Chem, 2013)
≈ marks a conversion by molar mass, not a printed value. Calls of active or inactive are those of the source. The rule behind the calls is not given here.

Columns and labels:
[1] = tested on: HL-60; test: Cytotoxicity against human HL60 cells by MTT assay; type: cell-based
Method in brief: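 Human leukemia HL-60 cells, kept in RPMI 1640 with 10% FBS without antibiotics at 37 °C, 5% CO2. Cytotoxicity by standard Mosmann MTT test. IC50 from dose-response curves run in triplicate, reported with 95% confidence interval and R2.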

[2] = target: 3-beta-hydroxysteroid-Delta(8),Delta(7)-isomerase (Homo sapiens, UniProt Q15125); test: Inhibition of delta8,7-sterol isomerase-mediated cholesterol biosynthesis in human HL60 cells assessed as increase in zymostenol accumulation; type: cell-based, HL-60; settings: for inhibition: HL-60
Method in brief: (§1)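 HL-60 cells (10^6) incubated 24 h at 37 °C, 5% CO2 in lipid-free medium with 1% LPDS, with compound in ethanol at final 1 or 50 µM. Cells were then saponified in 1 M NaOH at 70 °C for 60 min, extracted into TBME with cholestane internal standard, and silylated with TSIM. The sterol pattern was read by GC-MS full scan, with sterols identified by retention time and MS against authentic samples.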

[3] = tested on: Yarrowia lipolytica; test: Antifungal activity against Yarrowia lipolytica assessed as inhibition of fungal growth; type: functional
Method in brief: (§2)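 MIC by DIN 58940-84 broth dilution, strains kept in log phase at 28 °C in yeast extract/peptone/glucose medium, 0.5 McFarland standard. Compounds in ethanol stock 0.8 mg/mL, tested at 50, 25 and 12.5 µg/mL in duplicate wells. Controls: sterility, ethanol-only, clotrimazole 0.5 µg/mL, ketoconazole series. MIC = lowest concentration giving visibly complete growth inhibition.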

[4] = tested on: Saccharomyces cerevisiae; test: Antifungal activity against Saccharomyces cerevisiae assessed as inhibition of fungal growth; type: functional; method in brief: as §2
[5] = tested on: Nakaseomyces glabratus; test: Antifungal activity against Candida glabrata assessed as inhibition of fungal growth; type: functional; method in brief: as §2
[6] = target: 3-beta-hydroxysteroid-Delta(8),Delta(7)-isomerase/Delta(24)-sterol reductase (Homo sapiens) (UniProt Q15125+Q15392); test: Inhibition of Delta(8)-Delta(7) sterol isomerase/Delta(24)-sterol reductase-mediated cholesterol biosynthesis in human HL60 cells assessed as increase in zymostenol and zymosterol accumulation; type: cell-based; settings: HL-60; method in brief: as §1
[7] = Selectivity index, ratio of cytotoxic IC50 against human HL60 cells to IC50 for delta8,7-sterol isomerase-mediated cholesterol biosynthesis in human HL60 cells; type: functional, HL-60
Method in brief: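 Cytotoxicity IC50 from the HL-60 MTT test, in triplicate. Cholesterol biosynthesis IC50 came from HL-60 cells given graded inhibitor concentrations for 24 h in lipid-free medium with 1% LPDS plus 2-13C-acetate at final 62.5 µg/mL. Labelled cholesterol was measured by GC-MS (ions 372–379, 462–469), normalised to Bradford protein, and % inhibition fitted sigmoidally with bottom 0, in triplicate.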

Sequence of 3-beta-hydroxysteroid-Delta(8),Delta(7)-isomerase (Q15125 whole entry): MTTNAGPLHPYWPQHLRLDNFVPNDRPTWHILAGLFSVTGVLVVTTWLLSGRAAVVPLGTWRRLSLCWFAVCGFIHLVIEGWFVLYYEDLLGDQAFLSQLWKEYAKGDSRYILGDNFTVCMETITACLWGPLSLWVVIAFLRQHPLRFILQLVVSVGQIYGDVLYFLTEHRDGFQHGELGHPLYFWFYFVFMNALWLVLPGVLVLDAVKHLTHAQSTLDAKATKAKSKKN
Sequence of 3-beta-hydroxysteroid-Delta(8),Delta(7)-isomerase/Delta(24)-sterol reductase (Homo sapiens) (Q15125 whole entry, looked up): as the sequence (Q15125 whole entry) above
Sequence of 3-beta-hydroxysteroid-Delta(8),Delta(7)-isomerase/Delta(24)-sterol reductase (Homo sapiens) (Q15392 whole entry, looked up): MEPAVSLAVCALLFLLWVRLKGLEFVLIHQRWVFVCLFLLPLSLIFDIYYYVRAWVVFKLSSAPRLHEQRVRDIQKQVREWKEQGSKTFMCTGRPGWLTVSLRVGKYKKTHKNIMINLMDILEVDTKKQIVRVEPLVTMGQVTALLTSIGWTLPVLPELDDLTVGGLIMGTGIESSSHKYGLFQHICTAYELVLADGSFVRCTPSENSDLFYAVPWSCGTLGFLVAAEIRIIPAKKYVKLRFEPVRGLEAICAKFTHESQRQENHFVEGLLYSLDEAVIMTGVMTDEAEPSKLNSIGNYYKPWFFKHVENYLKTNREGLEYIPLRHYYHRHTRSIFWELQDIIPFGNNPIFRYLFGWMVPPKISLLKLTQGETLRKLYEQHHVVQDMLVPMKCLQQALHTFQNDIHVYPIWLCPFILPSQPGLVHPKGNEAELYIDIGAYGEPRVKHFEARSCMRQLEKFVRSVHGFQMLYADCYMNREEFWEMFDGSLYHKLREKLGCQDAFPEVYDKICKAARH

| SMILES | IC50 [1] | IC50 [2] | MIC [3] | MIC [4] | MIC [5] | inhibition [2] | inhibition [6] | Ratio IC50 [7] |
| --- | --- | --- | --- | --- | --- | --- | --- | --- |
| CC(C)CCC[C@@H](C)[C@H]1CC[C@@]2(C)[C@@H](O)[C@@H](N(Cc3ccccc3)Cc3ccccc3)CC[C@]12C | 27 µM | > 1 µM | 25 µg/mL (≈ 52.5 µM) | 25 µg/mL (≈ 52.5 µM) | 25 µg/mL (≈ 52.5 µM) |  |  |  |
| CC(C)CCC[C@@H](C)[C@H]1CC[C@@]2(C)[C@@H](O)[C@@H](N3CCN(C)CC3)CC[C@]12C |  |  | 25 µg/mL (≈ 66 µM) | 25 µg/mL (≈ 66 µM) | 25 µg/mL (≈ 66 µM) |  |  |  |
| COc1ccc(CN[C@H]2CC[C@]3(C)[C@@H]([C@H](C)CCCC(C)C)CC[C@@]3(C)[C@H]2O)c(OC)c1 |  |  | 25 µg/mL (≈ 56.1 µM) | 25 µg/mL (≈ 56.1 µM) | 25 µg/mL (≈ 56.1 µM) |  |  |  |
| CC(C)CCC[C@@H](C)[C@H]1CC[C@@]2(C)[C@@H](O)[C@@H](NCc3cccnc3)CC[C@]12C |  |  | 25 µg/mL (≈ 64.7 µM) | 25 µg/mL (≈ 64.7 µM) | 25 µg/mL (≈ 64.7 µM) |  |  |  |
| CC(C)CCC[C@@H](C)[C@H]1CC[C@@]2(C)[C@H](O)[C@@H](NCc3cccc(Cl)c3Cl)CC[C@]12C |  |  | 25 µg/mL (≈ 55 µM) | 25 µg/mL (≈ 55 µM) | 25 µg/mL (≈ 55 µM) | inactive |  |  |
| CC(C)CCC[C@@H](C)[C@H]1CC[C@@]2(C)[C@@H](O)[C@@H](NCc3ccoc3)CC[C@]12C |  |  | 25 µg/mL (≈ 66.6 µM) | 25 µg/mL (≈ 66.6 µM) | 25 µg/mL (≈ 66.6 µM) |  |  |  |
| C=CCCCN(Cc1ccccc1)[C@H]1CC[C@]2(C)[C@@H]([C@H](C)CCCC(C)C)CC[C@@]2(C)[C@H]1O | 17 µM | 0.082 µM | 25 µg/mL (≈ 55.1 µM) | 25 µg/mL (≈ 55.1 µM) | 25 µg/mL (≈ 55.1 µM) |  |  |  |
| CC(C)CCC[C@@H](C)[C@H]1CC[C@@]2(C)[C@@H](O)[C@@H](N(C)C)CC[C@]12C | 17 µM | 0.576 µM | 25 µg/mL (≈ 77.3 µM) | 25 µg/mL (≈ 77.3 µM) | 25 µg/mL (≈ 77.3 µM) |  |  |  |
| CCN[C@H]1CC[C@]2(C)[C@@H]([C@H](C)CCCC(C)C)CC[C@@]2(C)[C@H]1O |  |  | 25 µg/mL (≈ 77.3 µM) | 25 µg/mL (≈ 77.3 µM) | 25 µg/mL (≈ 77.3 µM) |  |  |  |
| CC/C(=C(\c1ccccc1)c1ccc(OCCN(C)C)cc1)c1ccccc1 |  |  |  |  |  |  | Active |  |
| CC(C)CCC[C@@H](C)[C@H]1CC[C@@]2(C)[C@H](O)[C@@H](NCc3ccc(Cl)cc3Cl)CC[C@]12C |  |  | 25 µg/mL (≈ 55 µM) | 25 µg/mL (≈ 55 µM) | 25 µg/mL (≈ 55 µM) | inactive |  |  |
| CC(C)CCC[C@@H](C)[C@H]1CC[C@@]2(C)[C@@H](O)[C@@H](NCc3ccc(Cl)cc3Cl)CC[C@]12C |  |  | 25 µg/mL (≈ 55 µM) | 25 µg/mL (≈ 55 µM) | 25 µg/mL (≈ 55 µM) |  |  |  |
| Clc1ccccc1C(c1ccccc1)(c1ccccc1)n1ccnc1 [CLOTRIMAZOLE] |  |  | 1 µg/mL (≈ 2.9 µM) | 0.5 µg/mL (≈ 1.45 µM) | 2.5 µg/mL (≈ 7.25 µM) |  |  |  |
| COc1ccc(CN[C@H]2CC[C@]3(C)[C@@H]([C@H](C)CCCC(C)C)CC[C@@]3(C)[C@H]2O)cc1 |  |  | 25 µg/mL (≈ 60.1 µM) | 25 µg/mL (≈ 60.1 µM) | 25 µg/mL (≈ 60.1 µM) |  |  |  |
| CC(C)CCC[C@@H](C)[C@H]1CC[C@@]2(C)[C@H](O)[C@@H](NCc3cccc(Cl)c3)CC[C@]12C |  |  | 25 µg/mL (≈ 59.5 µM) | 25 µg/mL (≈ 59.5 µM) | 25 µg/mL (≈ 59.5 µM) | inactive |  |  |
| C=CCCCN(C)[C@H]1CC[C@]2(C)[C@@H]([C@H](C)CCCC(C)C)CC[C@@]2(C)[C@H]1O | 7 µM | 0.018 µM | 25 µg/mL (≈ 66.2 µM) | 25 µg/mL (≈ 66.2 µM) | 25 µg/mL (≈ 66.2 µM) |  |  | 390 |
| CC(C)CCC[C@@H](C)[C@H]1CC[C@@]2(C)[C@H](O)[C@@H](NCc3ccoc3)CC[C@]12C |  |  | 25 µg/mL (≈ 66.6 µM) | 25 µg/mL (≈ 66.6 µM) | 25 µg/mL (≈ 66.6 µM) | inactive |  |  |

| SMILES | IC50 [1] | IC50 [2] | MIC [3] | MIC [4] | MIC [5] | inhibition [2] | inhibition [6] | Ratio IC50 [7] |
| --- | --- | --- | --- | --- | --- | --- | --- | --- |
| CC(C)CCC[C@@H](C)[C@H]1CC[C@@]2(C)[C@@H](O)[C@@H](NCc3ccc(I)o3)CC[C@]12C |  |  | 25 µg/mL (≈ 49.9 µM) | 25 µg/mL (≈ 49.9 µM) | 25 µg/mL (≈ 49.9 µM) |  |  |  |
| CC(C)CCC[C@@H](C)[C@H]1CC[C@@]2(C)[C@H](O)[C@@H](NCc3ccc(I)o3)CC[C@]12C |  |  | 25 µg/mL (≈ 49.9 µM) | 25 µg/mL (≈ 49.9 µM) | 25 µg/mL (≈ 49.9 µM) | inactive |  |  |
| CC(C)CCC[C@@H](C)[C@H]1CC[C@@]2(C)[C@H](O)[C@@H](NCc3ccccc3)CC[C@]12C |  |  | 25 µg/mL (≈ 64.8 µM) | 25 µg/mL (≈ 64.8 µM) | 25 µg/mL (≈ 64.8 µM) | inactive |  |  |
| Cc1cccc(N[C@H]2CC[C@]3(C)[C@@H]([C@H](C)CCCC(C)C)CC[C@@]3(C)[C@H]2O)c1C (mixture of isomers) |  |  | 25 µg/mL | 25 µg/mL | 25 µg/mL |  |  |  |
| Cc1cccc(N[C@H]2CC[C@]3(C)[C@@H]([C@H](C)CCCC(C)C)CC[C@@]3(C)C2=O)c1C |  |  | 25 µg/mL (≈ 62.9 µM) | 25 µg/mL (≈ 62.9 µM) | 25 µg/mL (≈ 62.9 µM) | inactive |  |  |
| CC(C)CCC[C@@H](C)[C@H]1CC[C@@]2(C)C(=O)[C@@H](N3CCN(C)CC3)CC[C@]12C |  |  | 25 µg/mL (≈ 66.4 µM) | 25 µg/mL (≈ 66.4 µM) | 25 µg/mL (≈ 66.4 µM) | inactive |  |  |
| CC(C)CCC[C@@H](C)[C@H]1CC[C@@]2(C)C(=O)[C@@H](N3C(C)COCC3C)CC[C@]12C (stereo not given in full) |  |  | 25 µg/mL (≈ 63.8 µM) | 25 µg/mL (≈ 63.8 µM) | 25 µg/mL (≈ 63.8 µM) | inactive |  |  |
| CC(C)CCC[C@@H](C)[C@H]1CC[C@@]2(C)[C@@H](O)[C@@H](NCc3cccc(Cl)c3Cl)CC[C@]12C |  |  | 25 µg/mL (≈ 55 µM) | 25 µg/mL (≈ 55 µM) | 25 µg/mL (≈ 55 µM) |  |  |  |
| CC(C)CCC[C@@H](C)[C@H]1CC[C@@]2(C)C(=O)[C@@H](N(C)C)CC[C@]12C |  |  | 25 µg/mL (≈ 77.7 µM) | 25 µg/mL (≈ 77.7 µM) | 25 µg/mL (≈ 77.7 µM) | inactive |  |  |
| C=CCCCN[C@H]1CC[C@]2(C)[C@@H]([C@H](C)CCCC(C)C)CC[C@@]2(C)[C@H]1O | 15 µM | 0.058 µM | 25 µg/mL (≈ 68.8 µM) | 25 µg/mL (≈ 68.8 µM) | 25 µg/mL (≈ 68.8 µM) |  |  |  |
| C=CCCCN[C@H]1CC[C@]2(C)[C@@H]([C@H](C)CCCC(C)C)CC[C@@]2(C)[C@@H]1O |  |  | 25 µg/mL (≈ 68.8 µM) | 25 µg/mL (≈ 68.8 µM) | 25 µg/mL (≈ 68.8 µM) | inactive |  |  |
| CC(C)CCC[C@@H](C)[C@H]1CC[C@@]2(C)[C@@H](O)[C@@H](N)CC[C@]12C | 11 µM | 0.581 µM | 25 µg/mL (≈ 84.6 µM) | 25 µg/mL (≈ 84.6 µM) | 25 µg/mL (≈ 84.6 µM) |  |  |  |
| CC(C)CCC[C@@H](C)[C@H]1CC[C@@]2(C)C(=O)[C@@H](NCc3cccnc3)CC[C@]12C |  |  | 25 µg/mL (≈ 65 µM) | 25 µg/mL (≈ 65 µM) | 25 µg/mL (≈ 65 µM) | inactive |  |  |
| CC(C)CCC[C@@H](C)[C@H]1CC[C@@]2(C)[C@@H](O)[C@@H](N(C)Cc3ccccc3)CC[C@]12C | 7 µM | 0.011 µM | 25 µg/mL (≈ 62.6 µM) | 25 µg/mL (≈ 62.6 µM) | 25 µg/mL (≈ 62.6 µM) |  |  | 636 |
| CC(C)CCC[C@@H](C)[C@H]1CC[C@@]2(C)[C@@H](O)[C@@H](NCc3cccc(Cl)c3)CC[C@]12C |  |  | 25 µg/mL (≈ 59.5 µM) | 25 µg/mL (≈ 59.5 µM) | 25 µg/mL (≈ 59.5 µM) |  |  |  |
| CC(C)CCC[C@@H](C)[C@H]1CC[C@@]2(C)[C@@H](O)[C@@H](NCc3ccccc3)CC[C@]12C | 8 µM | 0.015 µM | 25 µg/mL (≈ 64.8 µM) | 25 µg/mL (≈ 64.8 µM) | 25 µg/mL (≈ 64.8 µM) |  |  |  |
| CC(C)CCC[C@@H](C)[C@H]1CC[C@@]2(C)[C@@H](O)[C@@H](N3CC(C)OC(C)C3)CC[C@]12C (mixture of isomers) |  |  | 25 µg/mL | 25 µg/mL | 25 µg/mL |  |  |  |
